# Experimental data from ChEMBL document CHEMBL4732030, “Aloe-emodin derived azoles as a new structural type of potential antibacterial agents: design, synthesis, and evaluation of the action on membrane, DNA, and MRSA DNA isomerase” (RSC Med Chem, 2021).
# Calls of active or inactive are those of the source. The calls are words filed in the database; no cut-off is given here.
# Legend:
# Pseudomonas aeruginosa [1] = experiment: Antibacterial activity against Pseudomonas aeruginosa ATCC 27853 assessed as inhibition of bacterial growth after 24 hrs by microbroth dilution method; type: functional
# How it was run: (§1)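 Bacterial inoculum set to 1×10^5 CFU with sterile saline. Test agents and reference drugs, from DMSO stocks, diluted in Mueller-Hinton broth to 512, 256, 128, 64, 32, 16, 8, 4, 2, 1 and 0.5 µg/mL. Inoculated dilutions incubated 37 °C for 24 h.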
# Staphylococcus aureus [2] = experiment: Antibacterial activity against Staphylococcus aureus assessed as inhibition of bacterial growth after 24 hrs by microbroth dilution method; type: functional; how it was run: as §1
# Pseudomonas aeruginosa [3] = experiment: Antibacterial activity against Pseudomonas aeruginosa assessed as inhibition of bacterial growth after 24 hrs by microbroth dilution method; type: functional; how it was run: as §1
# Acinetobacter baumannii = experiment: Antibacterial activity against Acinetobacter baumannii assessed as inhibition of bacterial growth after 24 hrs by microbroth dilution method; type: functional; how it was run: as §1
# Staphylococcus aureus [4] = experiment: Antibacterial activity against Staphylococcus aureus ATCC 29213 assessed as inhibition of bacterial growth after 24 hrs by microbroth dilution method; type: functional
# How it was run: (§2)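 Inoculum adjusted in sterile saline to 1×10^5 CFU. Compounds dissolved in DMSO as stock, then diluted in Mueller-Hinton broth as a two-fold series from 512 to 0.5 µg/mL (11 levels). Inoculated dilutions incubated at 37 °C for 24 h, and the MIC recorded.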
# Escherichia coli [5] = experiment: Antibacterial activity against Escherichia coli ATCC 25922 assessed as inhibition of bacterial growth after 24 hrs by microbroth dilution method; type: functional; how it was run: as §1
# Staphylococcus aureus [6] = experiment: Antibacterial activity against methicillin resistant Staphylococcus aureus assessed as inhibition of bacterial growth after 24 hrs by microbroth dilution method; type: functional; how it was run: as §2
# Staphylococcus aureus [7] = experiment: Antibacterial activity against Staphylococcus aureus ATCC 25923 assessed as inhibition of bacterial growth after 24 hrs by microbroth dilution method; type: functional; how it was run: as §1
# Escherichia coli [8] = experiment: Antibacterial activity against Escherichia coli assessed as inhibition of bacterial growth after 24 hrs by microbroth dilution method; type: functional; how it was run: as §1
# Klebsiella pneumoniae = experiment: Antibacterial activity against Klebsiella pneumoniae assessed as inhibition of bacterial growth after 24 hrs by microbroth dilution method; type: functional; how it was run: as §1
# Enterococcus faecalis = experiment: Antibacterial activity against Enterococcus faecalis assessed as inhibition of bacterial growth after 24 hrs by microbroth dilution method; type: functional; how it was run: as §1
# Staphylococcus aureus [9] = experiment: Potency index, ratio of norfloxacin MIC to compound MIC for antibacterial activity against Staphylococcus aureus incubated for 24 hrs by microbroth dilution method; type: functional
# Calf thymus DNA [10] = experiment: Binding affinity to calf thymus DNA assessed as DNA intercalation by neutral red dye based UV-visible spectroscopic method; type: nucleic-acid assay; conditions: Bos taurus
# How it was run: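 Neutral red stock prepared in doubly distilled water and kept cool and dark. DNA stock concentration was set by A260 (ε260 = 6600 L·mol−1·cm−1, per phosphate), with A260/A280 >1.8. All solutions were in Tris-HCl pH 7.4. UV spectra were taken at room temperature in 1.0 cm quartz cells.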
# Cell membrane [11] = experiment: Disruption of membrane integrity in methicillin-reisitant Staphylococcus aureus assessed as increase in fluorescence intensity at 12 times MIC measured within 50 mins by PI-staining based fluorescence analysis
# How it was run: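 Overnight MRSA culture pelleted, washed and resuspended in 5 mM glucose/5 mM HEPES pH 7.4 (1:1). Compound at 12× MIC added to 2 mL suspension containing 10 µM propidium iodide. Fluorescence followed at ex 535/em 617 nm. Water-treated suspension served as control.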
# [12] = Cytotoxicity against human LO2 cells assessed as cell viability at 12.5 uM after 72 hrs by CCK8 assay; type: cell-based, L02; conditions: read-out: Activity
# How it was run: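 Normal human liver LO2 cells seeded at 3000/well and cultured 24 h. Compound added at 100 to 6.25 µM in PBS containing 1% DMSO, then incubated 72 h. CCK8 added for 2 h at 37 °C and absorbance read at 450 nm.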
# Cell membrane [13] = experiment: Disruption of membrane integrity in methicillin-reisitant Staphylococcus aureus assessed as increase in red fluorescence at 12 times MIC by PI-staining based fluorescence microscopy analysis
# How it was run: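 Overnight MRSA cultures treated at 12× MIC, with 0.1% Triton X-100 as positive control and untreated cells as negative control. Cells washed once in 1× PBS and stained with 4.5 mM propidium iodide for 15 min at 37 °C. Imaged by fluorescence microscopy, 10× objective, green-light excitation.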
# Staphylococcus aureus [14] = experiment: Potency index, ratio of norfloxacin MIC to compound MIC for antibacterial activity against methicillin resistant staphylococcus aureus incubated for 24 hrs by microbroth dilution method; type: functional
# Calf thymus DNA [15] = experiment: Binding affinity to calf thymus DNA assessed as DNA intercalation by measuring hypochromic shift by UV-visible absorption spectrophotometric method; type: nucleic-acid assay; conditions: Bos taurus
# How it was run: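 DNA held fixed while compound concentration was raised stepwise, in Tris-HCl buffer pH 7.4. UV-vis spectra recorded at room temperature in 1.0 cm quartz cells, monitoring the 260 nm DNA band. Binding constant came from a linear fit of A0/(A−A0) against 1/[compound]. DNA stock concentration was set by A260 (ε260 = 6600 L·mol−1·cm−1, per phosphate), with A260/A280 >1.8.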
# Staphylococcus aureus [16] = experiment: Induction of ROS generation in methicillin-resistant Staphylococcus aureus after 6 hrs by DCFH-DA dye based fluorometric analysis; type: functional, organism-based
# How it was run: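 MRSA cells at 10^6 CFU/mL were exposed to increasing concentrations of compound for 6 h at 37 °C, then washed with PBS. They were loaded with 10 μM DCFH-DA for 30 min in the dark at 37 °C. DCF fluorescence was read at ex 485/em 528 nm and expressed as fold increase over untreated control cells.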
# [17] = Cytotoxicity against human HepG2 cells assessed as cell viability at 12 uM after 72 hrs by CCK8 assay; type: cell-based; conditions: read-out: Activity
Compound,MIC (Pseudomonas aeruginosa [1]),MIC (Staphylococcus aureus [2]),MIC (Pseudomonas aeruginosa [3]),MIC (Acinetobacter baumannii),MIC (Staphylococcus aureus [4]),MIC (Escherichia coli [5]),MIC (Staphylococcus aureus [6]),MIC (Staphylococcus aureus [7]),MIC (Escherichia coli [8]),MIC (Klebsiella pneumoniae),MIC (Enterococcus faecalis),Ratio (Staphylococcus aureus [9]),Activity (Calf thymus DNA [10]),Activity (Cell membrane [11]),"viability at 72 h, 12.5 µM [12]",Activity (Cell membrane [13]),Ratio (Staphylococcus aureus [14]),Activity (Calf thymus DNA [15]),Activity (Staphylococcus aureus [16]),"viability at 72 h, 12 µM [17]"
O=C1c2cccc(O)c2C(=O)c2c(O)cc(CSc3nnc[nH]3)cc21,64 µg/mL,16 µg/mL,32 µg/mL,64 µg/mL,16 µg/mL,64 µg/mL,64 µg/mL,16 µg/mL,128 µg/mL,64 µg/mL,128 µg/mL,,,,,,,,,
O=C1c2cccc(O)c2C(=O)c2c(O)cc(Cn3cnc4cc([N+](=O)[O-])ccc43)cc21,32 µg/mL,32 µg/mL,32 µg/mL,32 µg/mL,32 µg/mL,32 µg/mL,64 µg/mL,64 µg/mL,64 µg/mL,64 µg/mL,16 µg/mL,,,,,,,,,
Cn1ccnc1SCc1cc(O)c2c(c1)C(=O)c1cccc(O)c1C2=O,64 µg/mL,128 µg/mL,128 µg/mL,32 µg/mL,128 µg/mL,128 µg/mL,128 µg/mL,256 µg/mL,128 µg/mL,128 µg/mL,128 µg/mL,,,,,,,,,
CCn1cc(C(=O)O)c(=O)c2cc(F)c(N3CCNCC3)cc21 [NORFLOXACIN],2 µg/mL,8 µg/mL,8 µg/mL,0.5 µg/mL,1 µg/mL,8 µg/mL,8 µg/mL,1 µg/mL,16 µg/mL,4 µg/mL,32 µg/mL,,,,,,,,,
Cn1nnnc1SCc1cc(O)c2c(c1)C(=O)c1cccc(O)c1C2=O,64 µg/mL,8 µg/mL,64 µg/mL,64 µg/mL,32 µg/mL,64 µg/mL,32 µg/mL,16 µg/mL,128 µg/mL,128 µg/mL,128 µg/mL,2,,,,,,,,
O=C1c2cccc(O)c2C(=O)c2c(O)cc(Cn3nnc4ccccc43)cc21,64 µg/mL,128 µg/mL,128 µg/mL,16 µg/mL,32 µg/mL,32 µg/mL,32 µg/mL,256 µg/mL,128 µg/mL,128 µg/mL,32 µg/mL,,,,,,,,,
Cc1nnnn1Cc1cc(O)c2c(c1)C(=O)c1cccc(O)c1C2=O,32 µg/mL,16 µg/mL,128 µg/mL,32 µg/mL,64 µg/mL,64 µg/mL,32 µg/mL,64 µg/mL,64 µg/mL,64 µg/mL,16 µg/mL,,,,,,,,,
O=C1c2cccc(O)c2C(=O)c2c(O)cc(Cn3ccnc3[N+](=O)[O-])cc21,64 µg/mL,32 µg/mL,64 µg/mL,64 µg/mL,32 µg/mL,32 µg/mL,32 µg/mL,32 µg/mL,64 µg/mL,64 µg/mL,32 µg/mL,,,,,,,,,
O=C1c2cccc(O)c2C(=O)c2c(O)cc(Cn3cnnn3)cc21,16 µg/mL,16 µg/mL,64 µg/mL,16 µg/mL,1 µg/mL,64 µg/mL,2 µg/mL,64 µg/mL,128 µg/mL,32 µg/mL,4 µg/mL,,Active,Active,> 60%,Active,4,Active,inactive,> 50%
